# “Also recorded” adds a separate entry of the source.
# Assays:
# thyroid cancer = settings: human epidemiology, California; ref Omidakhsh et al., 2022; cited from earlier work
# [1] = Body weight, percent growth and general toxicity in 4- and 8-day studies; type: in vivo, rat
# [2] = tested on: juvenile male and female Sprague-Dawley rats; experiment: Four-day oral exposure, serum thyroid hormones; type: in vivo, rat
# Procedure, shortened: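 Weanling Sprague-Dawley rats arrived PND21 and were fed AIN-93 diet (iodide 225 ng/g). Groups were weight-ranked, n = 6 per sex per dose. Daily oral gavage PND 27–30 at 0, 125, 250 or 500 mg/kg in 1 % methyl cellulose suspension, adjusted to daily body weight. Decapitation ~2 hr after 4th dose. Trunk serum total T4/T3 by RIA kits (LOD 1.24, 0.50 ng/ml). One-way ANOVA, Dunnett's; mean ± SEM.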
# thyroid peroxidase = settings: ToxCast in vitro; ref Paul Friedman et al., 2016; cited from earlier work
# FRTL-5 cells = settings: any concentration tested up to 100 μM; ref Buckalew et al., 2020; cited from earlier work
# [3] = Oxyfluorfen quantitation in serum and thyroid gland; type: in vivo, rat
# Procedure, shortened: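 Serum came from 4-day gavage (0–500 mg/kg) and male 8-day gavage (PND27–34, 0–62.5 mg/kg); thyroids came from 8-day rats. Serum (60 µL) was spiked with d5-labelled internal standard, equilibrated 30 min at room temperature, then protein-precipitated with acetonitrile. LC/MS/MS used positive ESI in MRM mode with isotope dilution and serum-matched calibration (2.5–5000 ng/ml). LOQ 25 ng/mL serum, 2.5 ng/g thyroid; results below LOQ reported ND.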
# [4] = cited from earlier work
# hNIS-HEK293T-EPA cells = settings: any concentration tested up to 100 μM; ref Buckalew et al., 2020; cited from earlier work
# [5] = biological target: T1, human sodium iodide symporter (NIS) (Homo sapiens, UniProt Q92911); experiment: hNIS-HEK293T-EPA radioactive iodide uptake; type: cell-based
# T1 sequence (Q92911 1-643): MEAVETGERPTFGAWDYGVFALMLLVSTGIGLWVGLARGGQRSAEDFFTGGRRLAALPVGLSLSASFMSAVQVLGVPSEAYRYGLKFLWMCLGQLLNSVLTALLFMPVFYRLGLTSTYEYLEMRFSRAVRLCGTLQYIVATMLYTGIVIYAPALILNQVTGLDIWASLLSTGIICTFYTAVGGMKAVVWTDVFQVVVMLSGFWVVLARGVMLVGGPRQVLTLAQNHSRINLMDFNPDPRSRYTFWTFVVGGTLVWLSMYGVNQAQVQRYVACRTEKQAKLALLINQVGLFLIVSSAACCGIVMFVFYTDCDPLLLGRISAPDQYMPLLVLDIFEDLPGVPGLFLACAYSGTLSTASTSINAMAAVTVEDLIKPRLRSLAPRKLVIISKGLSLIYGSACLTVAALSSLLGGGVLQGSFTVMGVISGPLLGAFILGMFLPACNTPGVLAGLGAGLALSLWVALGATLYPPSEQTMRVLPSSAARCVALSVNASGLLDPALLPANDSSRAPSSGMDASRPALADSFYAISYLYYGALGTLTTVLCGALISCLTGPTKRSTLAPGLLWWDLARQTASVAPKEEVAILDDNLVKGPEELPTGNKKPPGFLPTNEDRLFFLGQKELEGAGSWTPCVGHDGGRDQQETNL
# [6] = higher purity (>98 %) oxyfluorfen; ref RED 2002; 2019; cited from earlier work
# deiodinase = settings: ToxCast in vitro; ref Olker et al., 2019; cited from earlier work
# [7] = tested on: juvenile male Sprague-Dawley rats; experiment: Eight-day oral exposure, serum thyroid hormones, TSH and thyroid weight; type: in vivo, rat
# liver = settings: 98 % pure technical grade, up to 73 mg/kg; ref U.S. EPA, 2021; cited from earlier work
# mouse and rabbit = mouse and rabbit studies; ref U.S. EPA, 2021; cited from earlier work
# [8] = 8 days oral, any treatment group (0.8125 to 62.5 mg/kg)
smiles,measurement,setting,value
"CCOc1cc(Oc2ccc(C(F)(F)F)cc2Cl)ccc1[N+](=O)[O-] [oxyfluorfen, 2-chloro-1-(3-ethoxy-4-nitrophenoxy)-4(trifluoromethyl)benzene]",Association with the occurrence of thyroid cancer,thyroid cancer,increased odds ratio
same,Final body weight or percent growth,"[1]; 4- or 8-day treatment, any dose, male or female",did not significantly affect
same,Visible signs of toxicity,"[1]; daily observations, all treated animals",no visible signs of toxicity
same,Decrease in serum T3,"[2]; female, 4 days oral, 125 mg/kg",18%
same,Decrease in serum T4,"[2]; female, 4 days oral, 125 mg/kg",~55%
same,Serum T3 vs control,"[2]; female, 4 days oral, 125 mg/kg",significantly suppressed
same,Serum T3 vs control,"[2]; female, 4 days oral, 250 mg/kg",not significantly suppressed
same,Serum T3 vs control,"[2]; female, 4 days oral, 500 mg/kg",significantly suppressed
same,Total serum thyroxine (T4),"[2]; male and female, 4 days, all doses (125, 250, 500 mg/kg/day)",suppressed
same,Decrease in serum T3,"[2]; male, 4 days oral, 125 mg/kg",35%
same,Decrease in serum T4,"[2]; male, 4 days oral, 125 mg/kg",68%
same,Suppression of serum T3,"[2]; male, 4 days oral, 125 to 500 mg/kg",approximately 30%
same,Suppression of serum T4,"[2]; male, 4 days oral, all doses (125, 250, 500 mg/kg)",70%
same,Activity in thyroid peroxidase inhibition assay,thyroid peroxidase,no reported thyroid activity
same,Cytotoxicity,FRTL-5 cells,no observed cytotoxicity; also recorded: no confounding cytotoxicity
same,Serum oxyfluorfen detection,"[3]; all treated serum samples, 4- and 8-day studies",detected
same,Kp at 8 days,"[3]; male, Sprague-Dawley, rat, thyroid gland / serum, oral, 62.5 mg/kg",2 to 3
same,Tissues with the highest levels of oxyfluorfen,"[4]; following acute exposure, ref U.S. EPA, 2019","lung, thyroid, liver, ovaries, kidneys, adrenals and fat"
same,Half-life,"[4]; in the rat, ref 2002 RED",approximately 30 h
same,Cytotoxicity,hNIS-HEK293T-EPA cells,no observed cytotoxicity; also recorded: no confounding cytotoxicity
same,IC50,[5],2000 nM
same,"Acute oral, dermal, and inhalation toxicity",[6],low oral toxicity
same,Activity in deiodinase inhibition assay,deiodinase,no reported thyroid activity
same,LOEL for suppression of serum T4,[7]; 8-day daily oral exposure,3.25 mg/kg
same,NOEL for serum T4,[7]; 8-day daily oral exposure,1.625 mg/kg
same,LOEL for suppression of serum T3,[7]; 8-day oral exposure,62.5 mg/kg/day
same,LOEL for suppression of serum T4,[7]; 8-day oral exposure,3.25 mg/kg/day
same,Serum T3 vs control,"[7]; 8 days oral, 62.5 mg/kg",significantly suppressed
same,Serum T3 vs control,"[7]; 8 days oral, 15 and 31.25 mg/kg",non-significant decrease
same,Serum TSH,[7]; [8],no significant differences; also recorded: No significant effects; also recorded: no significant changes
same,Thyroid weight,[7]; [8],No changes; also recorded: no significant differences
same,Liver tumor incidence,liver,has not shown liver tumor incidence
same,Current guideline NOELs and LOELs,mouse and rabbit,33 mg/kg
